# Screening results: PubChem, Broad Institute
# Only some compounds are listed: those with a hit (about 3.5% of all), similar ones and a draw of the others.
# DENV2 CPE rescue: DENV2-induced cell death inhibition; CPE inhibition, % at 9.99 µM; DENV2-infected cells, cytopathic effect rescue, plate reader; actives 1.7% (n = 350,000); in the data active means CPE inhibition above about 20%, passing the limit was not always enough; inconclusive means no clear call, values can overlap the other calls; tested in BHK-21 cells;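 further: 0% = median of neutral control wells and 100% = median of positive control wells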
# HIV Env fusion: inhibitors of HIV Env-mediated cell fusion; inhibition, % at 12.3 µM; AID 651610; HeLa-JRFL Env/CEM21 cell fusion, luciferase; actives 1.1% (n = 360,000);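 active means mean replicate inhibition score of at least 50 and every replicate individually at or above 50; inconclusive means only one of the two criteria met; inactive means mean below 50 and not all replicates reaching 50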;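 further: 0% = plate neutral controls and 100% = maraviroc near 300 nM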
# PglD DTNB: inhibitors of Campylobacter jejuni PglD acetyltransferase; actives 0.098% (n = 360,000); AID 602405; purified PglD enzyme, DTNB colorimetric CoA detection; inhibition, % at 12.5 µM; in the data active means inhibition above about 16%, passing the limit was not always enough; inconclusive means no clear call, values can overlap the other calls
# FN deposition inh: fibronectin deposition inhibition; AH1F fibroblasts, Alexa488-fibronectin deposition fluorescence, overnight; inhibition, % at 12.6 µM; actives 0.086% (n = 350,000);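 active means mean inhibition across replicates of 30% or more, regardless of how many single replicates reach that level; inconclusive means mean under 30% yet at least half of replicates reach 30%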;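 further: positive control wells lacked labelled fibronectin entirely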
#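 Assay system: AH1F fibroblasts assembling fluorescent fibronectin matrix; Amount: 10000 AH1F cells per well; Buffer or medium: DMEM, 2% serum; Probe or stimulus: Alexa488-fibronectin, 24 nM final in well; Doses: single compound dose, delivered by pin transfer; Incubation: 1 h adhesion, overnight exposure; Measured by: fluorescence 485/525 nm; Read-out: fibronectin deposition inhibition.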
# Ecoli rRNA inh: inhibits bacterial ribosomal RNA function over humanized ribosomes; AID 720706; actives 1.6% (n = 350,000); GFP signal change (wild-type ribosome), % (concentration not given with the values); E. coli WT GFP vs humanized-ribosome RFP mutants, fluorescence, 24 h; hits give low values; DMSO median 0, no signal -100;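 active means significant combined selectivity score with lowered wild-type GFP, culture density cut under 30%, mutant RFP and density less affected; inactive means any of these conditions unmet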
# PGC1a acetyl inh: modulators of PGC1a acetylation; U2OS PGC1a acetylation, AlphaScreen anti-acetyl-lysine; with virally co-expressed GCN5 acetyltransferase; inhibition, % at 15.6 µM; actives 0.17% (n = 350,000); AID 651687;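 active means every replicate shows inhibition of at least 40%; inconclusive means mean inhibition at least 40% but some replicate below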;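 further: 0% = neutral control wells and 100% = positive control wells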
# Starred values were filed as active, the others as inactive; u = inconclusive; x = no result shown; [ ] = dose if it differs, or a comment.
SMILES,DENV2 CPE rescue,HIV Env fusion,PglD DTNB,FN deposition inh,Ecoli rRNA inh,PGC1a acetyl inh
CC(C)CNC(=S)NNC(=O)c1csc2c1CCC(C)C2 (stereo not drawn),x,31,-8,-13,x,2
Cc1ccc(Cn2ncc3c(N4CCN(c5ccc(C)cc5)CC4)ncnc32)cc1,x,91*,6,-2,x,5
COc1ccc(CCNC(=O)c2nc(-c3cccs3)no2)cc1OC,-6,18,x,-2,-22*,x
COc1ccc2c3c([nH]c2c1)[C@H](CO)N(Cc1nccs1)CC31CN(C(=O)C2CCCC2)C1,-1,x,x,x,2,x
COCC#Cc1ccc2c(c1)O[C@@H](CN(C)S(=O)(=O)c1ccc(F)cc1)[C@H](C)CN([C@H](C)CO)S2(=O)=O,-4,6[16.7 µM],3,x,-1,-4
C[C@@H]1CCCCO[C@H](CN(C)S(C)(=O)=O)[C@@H](C)CN([C@H](C)CO)C(=O)c2cc(NC(=O)CCC(F)(F)F)ccc2O1,116*,-3[16.7 µM],0,x,3,16
C[C@@H]1CN([C@@H](C)CO)S(=O)(=O)c2ccc(C#Cc3ccccc3)cc2O[C@H]1CN(C)S(C)(=O)=O,27*,0[16.7 µM],0,x,-6,7
O=C(Nc1ccccc1F)N1CC(=O)N2[C@H](CO)[C@H](c3ccc(C#Cc4ccc(F)cc4)cc3)[C@@H]2C1,27*,x,x,x,-6,4
COc1ccc(Cl)cc1C(=O)NNC(=S)NC(=O)c1cc(-c2ccc(Cl)cc2)nc2ccccc12,x,94*,-3,13,x,3
Cc1ccc(S(=O)(=O)NCC[C@H]2CC[C@H](NC(=O)CC3CC3)[C@H](CO)O2)cc1,-1,2[16.7 µM],-1,4,-4,6
COc1ccccc1N1CCN(S(=O)(=O)c2ccccc2F)CC1,-13,x,4,x,-22*,-14
C[C@H]1CN([C@@H](C)CO)C(=O)Cc2cc(NC(=O)CCCCCC(=O)Nc3ccccc3N)ccc2O[C@H]1CN(C)C(=O)Nc1ccccc1,-5,0[16.7 µM],-1,x,2,9
CCN(CC)c1ccc(/C=N/NC(=O)OC)c(O)c1,x,x,-8,x,x,6
CC(C)(C)c1ccc(C(=O)OCC(=O)Nc2sc3c(c2C#N)CCC3)cc1,99*,x,1,-5,9,x
CO[C@@H]1CN(C)C(=O)c2ccc(NS(=O)(=O)c3cccc(F)c3)cc2OC[C@@H](C)NC[C@@H]1C,71*,x,x,20,1,0
CCCNC(=O)C[C@@H]1C[C@@H]2c3cc(NC(=O)CN(C)C)ccc3O[C@@H]2[C@H](CO)O1,-2,91*[16.7 µM],9,-10,3,-1
O=c1[nH]c2ccccc2cc1CN(Cc1cccnc1)S(=O)(=O)c1ccc([N+](=O)[O-])cc1,0,2,7,-3,-21*,-6
COC(=O)C[C@H]1c2cc(C(F)(F)F)ccc2S(=O)(=O)N1Cc1ccc(OC)cc1,20*,-1,-1,-10,-8,-106
O=S(=O)(Nc1ccc(N2CCCCC2)cc1)c1ccc(F)cc1,7,-3,-8,1,-36*,4
O=S(=O)(c1ccc(F)cc1)N1[C@@H]2CNC[C@H]1C2c1ccc(-c2cccc(F)c2)cc1 (stereo partly drawn),4,x,x,-7,-56,-1
COCC(=O)Nc1ccc2c(c1)OC[C@@H](C)N(Cc1ccccc1OC)C[C@H](C)[C@@H](OC)CN(C)C2=O,-8,x,-1,8,2,-2
COC(=O)c1ccc(CN2CC(=O)N3[C@@H](CO)[C@H](c4ccc(-c5ccccc5)cc4)[C@@H]3C2)cc1,x,x,x,x,-3,x
CC(C)N1C(=O)c2ccccc2NC(=O)C1C(=O)NCc1ccccc1 (stereo not drawn),-1,59*,x,-3,16,x
CCC(=O)Nc1ccc2c(c1)OC[C@H](C)N(C(=O)c1ccc(F)cc1)C[C@H](C)[C@H](OC)CN(C)C2=O,-1,-17[16.7 µM],1,-1,0,15
C[C@@H]1CN([C@@H](C)CO)C(=O)c2cc(C#CCN(C)C)cnc2O[C@@H]1CN(C)Cc1cccc(F)c1,-6,5[16.7 µM],0,1,1,-1
SMILES,DENV2 CPE rescue,HIV Env fusion,PglD DTNB,FN deposition inh,Ecoli rRNA inh,PGC1a acetyl inh
CN1C(=O)[C@@](O)(c2cn(C)c3ccccc23)c2ccccc21,-7,11,x,10,4,x
COc1ccc(CN(C)C[C@@H]2Oc3ccc(NS(C)(=O)=O)cc3C(=O)N([C@H](C)CO)C[C@H]2C)cc1,25*,x,4,x,3,6
Cn1cc([C@]2(O)C(=O)Nc3ccccc32)c2ccccc21,31*,3,x,-8,11,x
COc1cccc(C(O)c2nc(-c3cc(F)cc(F)c3)cs2)c1 (stereo not drawn),30*,25,-1,x,-34,x
Oc1cccc(/C=N/Nc2cccc3cccnc23)c1,7,-290,-5,8,-35*,27
C[C@H](CO)N1C[C@H](C)[C@H](CN(C)C(=O)Cc2ccccc2)OCCCC[C@H](C)Oc2ccc(N(C)C)cc2C1=O,-4,23[16.7 µM],-2,x,-6,-1
CCOC(=O)C1=C[C@@H](c2ccccc2)N(S(=O)(=O)c2ccc(C)cc2)[C@H]1c1cccc(Cl)c1,30*,19,-4,-9,30,-17
C[C@H](CO)N1C[C@H](C)[C@H](CN(C)Cc2ccc(C(=O)Nc3ccccc3N)cc2)Oc2c(NS(=O)(=O)c3cn(C)cn3)cccc2C1=O,34*,x,x,-8,3,-2
N=c1c2c(n(Cc3ccc(F)cc3)c3c1CCC3)CCC2,4,x,x,x,-29*,x
CN(C)C(=O)[C@H]1[C@H](CO)[C@H]2Cn3c(ccc(C4=CCCCC4)c3=O)[C@@H]1N2C,7,x,-2,x,2,-5
C[C@@H]1CN([C@H](C)CO)C(=O)Cc2cc(NC(=O)CCN3CCOCC3)ccc2O[C@@H]1CN(C)S(=O)(=O)c1ccc(F)cc1,4,x,4,x,4,-13
COc1cccc(NC(=O)Nc2ccc3c(c2)C(=O)N(C)C[C@H](OC)[C@H](C)CN(C)[C@H](C)CO3)c1,-9,3[16.7 µM],-3,0,-3,6
CCC1(C)Cc2ccccc2-c2nc(SCC(N)=O)[nH]c(=O)c21 (stereo not drawn),3,3,6,9,-11,5
CCOc1ccc(Oc2nc(NCC(C)C)nc(N(C)C)n2)nn1,x,x,-9,x,x,-4
C[C@@H]1CCCCO[C@@H](CN(C)CC2CCCCC2)[C@H](C)CN([C@H](C)CO)C(=O)c2cc(NC(=O)c3ccccc3)ccc2O1,x,67*[16.7 µM],5,5,-7,-2
CCn1cc(C(=O)NC2CCCc3c2cnn3-c2cccc(C)c2C)cn1 (stereo not drawn),-2,57*,-1,x,0,x
O=C(C[C@@H]1C[C@@H]2c3cc(NC(=O)NC4CCCC4)ccc3O[C@@H]2[C@@H](CO)O1)NCc1cc(F)ccc1F,-9,0[16.7 µM],7,-32,0,-3
